Assay [1] concerns the target T1, C-C chemokine receptor type 1 (Homo sapiens, UniProt P32246).
T1 sequence (P32246 whole entry): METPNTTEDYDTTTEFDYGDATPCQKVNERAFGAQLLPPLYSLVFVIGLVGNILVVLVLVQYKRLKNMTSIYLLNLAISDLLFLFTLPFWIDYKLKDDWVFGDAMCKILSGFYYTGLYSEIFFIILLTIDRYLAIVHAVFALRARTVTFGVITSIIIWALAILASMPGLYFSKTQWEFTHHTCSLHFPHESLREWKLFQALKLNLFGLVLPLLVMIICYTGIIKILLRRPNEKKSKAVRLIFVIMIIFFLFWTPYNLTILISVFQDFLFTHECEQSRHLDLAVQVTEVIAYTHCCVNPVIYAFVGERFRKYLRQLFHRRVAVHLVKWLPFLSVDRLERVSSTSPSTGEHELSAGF
The assay can be described thus: Inhibitory activity against MIP-1 alpha- induced [Ca2+] response in U937 cells expressing human CCR1 receptor. Format: functional, cell-based, U-937. The method in brief:
(§1)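 U937 cells transfected with the CCR receptor were loaded with 1 µM Fura-2 AM for 30 min at 37 °C and washed twice. They were resuspended at 1 × 10^6 cells/mL in Krebs-Henseleit-HEPES with 0.1% BSA. The stirred cuvette suspension was read at 37 °C for chemokine-induced fluorescence change, with excitation at 340 and 380 nm and emission at 510 nm.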

In assay [2] the target is T2, C-C chemokine receptor type 3 (Homo sapiens, UniProt P51677).
T2 sequence (P51677 whole entry): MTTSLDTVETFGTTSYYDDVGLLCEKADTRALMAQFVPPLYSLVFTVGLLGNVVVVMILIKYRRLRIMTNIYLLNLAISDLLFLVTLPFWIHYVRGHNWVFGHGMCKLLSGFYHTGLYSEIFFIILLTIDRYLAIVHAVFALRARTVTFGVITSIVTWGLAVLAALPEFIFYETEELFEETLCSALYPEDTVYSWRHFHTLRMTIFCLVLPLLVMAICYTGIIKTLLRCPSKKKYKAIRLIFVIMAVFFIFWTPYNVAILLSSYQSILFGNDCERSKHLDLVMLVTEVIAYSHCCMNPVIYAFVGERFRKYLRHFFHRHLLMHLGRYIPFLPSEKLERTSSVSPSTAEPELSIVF
The assay can be described thus: Inhibitory activity against I-Eotaxin binding to human CCR3 receptors. In short, it runs like this:
(§2)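 CCR-transfected CHO cells, detached with PBS(-)/2 mM EDTA, in Krebs-Ringer phosphate buffer with 0.1% BSA and 0.1% glucose. 1×10^5 cells incubated with 50 pM 125I-chemokine plus antagonist, 1 h at 37 °C to equilibrium. Nonspecific binding measured with 100 nM unlabeled chemokine. Reaction stopped with ice-cold binding buffer.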

Assay [3] deals with T1, C-C chemokine receptor type 1. Briefly: Inhibitory activity against [125I]-MIP-1 alpha binding to human CCR1 receptors. In short, it runs like this:
(§3)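 Whole-cell binding. CHO cells transfected with the CCR receptor were detached with PBS(-) containing 2 mM EDTA and resuspended in Krebs-Ringer phosphate buffer with 0.1% BSA and 0.1% glucose. 1 × 10^5 cells were incubated with 50 pM 125I-chemokine plus antagonist for 1 h at 37 °C to reach equilibrium. Nonspecific binding was taken with 100 nM unlabeled chemokine. Ice-cold buffer was then added.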

The target of assay [4] is T3, Probable C-C chemokine receptor type 3 (Mus musculus, UniProt P51678).
T3 sequence (P51678 whole entry): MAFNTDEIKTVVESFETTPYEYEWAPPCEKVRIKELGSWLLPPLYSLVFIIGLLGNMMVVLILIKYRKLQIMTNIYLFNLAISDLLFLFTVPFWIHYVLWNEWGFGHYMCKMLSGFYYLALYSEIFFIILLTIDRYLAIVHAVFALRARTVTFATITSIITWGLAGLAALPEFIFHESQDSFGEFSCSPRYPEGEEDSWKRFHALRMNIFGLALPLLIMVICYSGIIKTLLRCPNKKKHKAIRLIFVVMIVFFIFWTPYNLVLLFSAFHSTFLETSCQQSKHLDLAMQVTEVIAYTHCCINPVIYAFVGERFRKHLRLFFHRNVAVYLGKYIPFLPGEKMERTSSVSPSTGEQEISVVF
Briefly: Inhibitory activity against I-Eotaxin induced [Ca2+] response in mouse CCR3 receptor. Type of assay: functional. In short, it runs like this: as §1

Assay [5] concerns the target T4, C-C chemokine receptor type 4 (Homo sapiens, UniProt P51679).
T4 sequence (P51679 whole entry): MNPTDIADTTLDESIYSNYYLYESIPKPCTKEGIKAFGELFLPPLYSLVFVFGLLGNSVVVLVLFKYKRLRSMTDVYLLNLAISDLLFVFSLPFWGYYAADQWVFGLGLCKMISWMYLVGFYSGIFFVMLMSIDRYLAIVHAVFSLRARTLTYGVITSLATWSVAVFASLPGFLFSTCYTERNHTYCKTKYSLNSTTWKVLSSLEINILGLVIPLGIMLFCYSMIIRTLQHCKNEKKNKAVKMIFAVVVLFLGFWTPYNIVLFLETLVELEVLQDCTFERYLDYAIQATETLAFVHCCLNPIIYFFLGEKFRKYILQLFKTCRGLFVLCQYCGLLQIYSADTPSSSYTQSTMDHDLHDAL
Briefly: Inhibitory activity against […] induced increase in intracellular [Ca2+] in KU812 cells expressing human CCR4 receptor. Type of assay: functional, cell-based. The method in brief:
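Calcium rise evoked by TARC in KU812 cells.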

The target in assay [6] is T2, C-C chemokine receptor type 3. Briefly: Inhibitory activity against I-Eotaxin induced [Ca2+] response in human CCR3 receptor. Type of assay: functional. In short, it runs like this: (§4)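 Calcium flux in U937 cells transfected with CCR receptors, loaded with 1 µM Fura-2 AM for 30 min at 37 °C, washed twice and resuspended at 1×10^6 cells/mL in Krebs-Henseleit-Hepes buffer with 0.1% BSA. Stirred cuvette fluorescence read at 37 °C, excitation 340 and 380 nm, emission 510 nm, after chemokine stimulation.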

Assay [7] is described as follows: Inhibitory activity of I-interleukin-8-binding to human neutrophil at human CXCR1,2 receptor. The method in brief:
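125I-interleukin-8 binding to human neutrophil membranes.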

Assay [8] has as its target T5, C-C chemokine receptor type 1 (Mus musculus, UniProt P51675).
T5 sequence (P51675 whole entry): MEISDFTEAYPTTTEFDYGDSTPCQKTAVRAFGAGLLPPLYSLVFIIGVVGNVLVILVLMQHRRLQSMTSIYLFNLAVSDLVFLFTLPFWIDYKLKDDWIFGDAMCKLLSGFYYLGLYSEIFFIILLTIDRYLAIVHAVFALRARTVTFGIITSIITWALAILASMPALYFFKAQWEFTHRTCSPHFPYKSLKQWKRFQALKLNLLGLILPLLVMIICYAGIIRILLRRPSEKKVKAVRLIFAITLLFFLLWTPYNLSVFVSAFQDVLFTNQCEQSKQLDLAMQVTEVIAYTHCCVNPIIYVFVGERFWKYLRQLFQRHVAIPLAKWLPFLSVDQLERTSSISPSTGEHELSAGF
Briefly: Inhibitory activity against 125 I -MIP-1 alpha binding to mouse CCR1 receptors. The method in brief:
as §2

Assay [9] can be described thus: Inhibitory activity of Fractalkine-induced increase in [Ca2+] Conc. in HEL cells at human CX3CR1 receptor. Type of assay: functional, cell-based. In short, it runs like this:
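Calcium rise evoked by fractalkine in HEL cells.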

Assay [10] has as its target C-C chemokine receptor type 2 (Homo sapiens, UniProt P41597). Briefly: Inhibitory activity in human CCR2b receptor.
The target in assay [11] is T5, C-C chemokine receptor type 1. Briefly: inhibitory activity against MIP-1 alpha- induced [Ca2+] response in U937 cells expressing mouse CCR1 receptor. Type of assay: functional, cell-based, U-937. In short, it runs like this: as §4
The target is the same in assay [12]. The assay can be described thus: Inhibitory activity against [125I]-MIP-1 alpha binding to mouse CCR1 receptors. In short, it runs like this: as §3
Assay [13] concerns the target C-C chemokine receptor type 5 (Homo sapiens, UniProt P51681). The assay can be described thus: Inhibition of RANTES binding to C-C chemokine receptor type 5. The method in brief: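 CCR5 binding was done on membranes, following the kit manufacturer's instructions.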
The target in assay [14] is T3, Probable C-C chemokine receptor type 3. The assay can be described thus: Inhibitory activity against I-Eotaxin alpha binding to mouse CCR3 receptors. In short, it runs like this: as §3

C-C chemokine receptor type 2, sequence (P41597 whole entry): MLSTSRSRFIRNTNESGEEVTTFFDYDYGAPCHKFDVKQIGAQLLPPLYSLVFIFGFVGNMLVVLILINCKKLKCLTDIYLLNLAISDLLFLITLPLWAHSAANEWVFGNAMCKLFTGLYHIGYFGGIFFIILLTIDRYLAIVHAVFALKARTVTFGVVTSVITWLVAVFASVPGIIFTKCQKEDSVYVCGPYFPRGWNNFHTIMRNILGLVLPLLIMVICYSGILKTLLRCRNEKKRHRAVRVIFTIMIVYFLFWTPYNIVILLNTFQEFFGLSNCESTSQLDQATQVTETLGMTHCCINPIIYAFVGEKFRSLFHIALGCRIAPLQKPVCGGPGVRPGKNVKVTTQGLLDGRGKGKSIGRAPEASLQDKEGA
C-C chemokine receptor type 5, sequence (P51681 whole entry): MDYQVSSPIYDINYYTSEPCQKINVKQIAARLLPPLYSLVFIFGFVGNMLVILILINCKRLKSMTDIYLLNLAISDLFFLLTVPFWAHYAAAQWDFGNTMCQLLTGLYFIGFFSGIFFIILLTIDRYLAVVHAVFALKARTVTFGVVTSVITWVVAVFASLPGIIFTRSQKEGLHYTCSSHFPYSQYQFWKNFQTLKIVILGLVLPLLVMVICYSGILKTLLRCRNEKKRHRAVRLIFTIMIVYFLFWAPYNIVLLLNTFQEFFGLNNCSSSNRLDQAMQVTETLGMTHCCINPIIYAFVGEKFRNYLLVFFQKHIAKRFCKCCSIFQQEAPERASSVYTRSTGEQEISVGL

What is called IC50 is the point on the concentration scale where inhibition reaches its midpoint. A low value points to greater potency. For the compound `CC[N+]1(C/C2=C/CCCCCC2)CCC(NC(=O)C2c3cc(Cl)ccc3Oc3ccc(Cl)cc32)CC1` (stereo in doubt; 2q-1), the concentration for half-maximal inhibition (IC50) in assay [1] is 0.73 nM; in assay [2], 0.58 nM; in [3] it was 0.9 nM; in [4] it was 360 nM; in assay [5] it was greater than 10000 nM; in assay [6], 6.1 nM. In addition, the half-maximal inhibitory concentration (IC50) in [7] is greater than 1000 nM; in assay [8] it was 5.8 nM; in [9], greater than 10000 nM; in assay [10], greater than 1000 nM; in assay [11], 21 nM; in [12] it was 5.8 nM. Besides, the figures for the half-maximal inhibitory concentration (IC50) in [13] and in assay [14] were greater than 1000 nM and 460 nM, respectively.

The values are drawn from ChEMBL document CHEMBL1134409, “Design, synthesis, and discovery of a novel CCR1 antagonist” (J Med Chem, 2001).
